Results as given in ChEMBL document CHEMBL1145179, “Synthesis and enzyme-specific activation of carbohydrate-geldanamycin conjugates with potent anticancer activity” (J Med Chem, 2005).

Experiments:
Format in all cases: functional, cell-based
MCF7 [1] = experiment: Inhibitory concentration against human Breast cancer MCF-7 cell lines
How it was run: (§1)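 MTS assay. Cells (2000-10 000) seeded in RPMI-1640 and grown 24 h, then exposed to various concentrations for 72 h at 37 °C under 5% CO₂. MTS (2 mg/ml) with PMS (25 µM) added for 3 h at 37 °C, and formazan read at 490 nm. IC50 taken from dose-response curves of % growth vs untreated control.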

SW-620 = experiment: Inhibitory concentration against human colorectal carcinoma SW620 cell lines; how it was run: as §1
HT-29 = experiment: Inhibitory concentration against human colorectal carcinoma HT-29 cell lines; how it was run: as §1
K562 = experiment: Inhibitory concentration against human leukemia K562 cell lines; how it was run: as §1
MCF7 [2] = experiment: Inhibitory concentration against human breast cancer MCF-7 cell lines; how it was run: as §1

SMILES	IC50 (MCF7 [1]) [µM]	IC50 (SW-620) [µM]	IC50 (HT-29) [µM]	IC50 (K562) [µM]	IC50 (MCF7 [2]) [µM]
COC1/C=C\C=C(/C)C(=O)NC2=CC(=O)C(NCCOCCO[C@@H]3O[C@@H](CO)[C@H](O)[C@H](O)[C@@H]3O)=C(C[C@@H](C)C[C@H](OC)[C@H](O)C(C)/C=C(\C)[C@@H]1OC(N)=O)C2=O (stereo partly drawn)	> 22	> 11	> 13	> 15	–
COC1/C=C\C=C(/C)C(=O)NC2=CC(=O)C(NCCCO[C@@H]3O[C@@H](CO)[C@H](O)[C@H](O)[C@@H]3O)=C(C[C@@H](C)C[C@H](OC)[C@H](O)C(C)/C=C(\C)[C@@H]1OC(N)=O)C2=O (stereo partly drawn)	> 12	> 14	> 6	> 14	–
COC1/C=C\C=C(/C)C(=O)NC2=CC(=O)C(NCCCCCO[C@@H]3O[C@@H](CO)[C@H](O)[C@H](O)[C@@H]3O)=C(C[C@@H](C)C[C@H](OC)[C@H](O)C(C)/C=C(\C)[C@@H]1OC(N)=O)C2=O (stereo partly drawn)	> 17	> 13	> 13	> 19	–
COC1/C=C\C=C(/C)C(=O)NC2=CC(=O)C(NCCO[C@@H]3O[C@@H](CO)[C@H](O)[C@H](O)[C@@H]3O)=C(C[C@@H](C)C[C@H](OC)[C@H](O)C(C)/C=C(\C)[C@@H]1OC(N)=O)C2=O (stereo partly drawn)	> 25	> 8	> 14	> 23	–
COC1=C2C[C@@H](C)C[C@H](OC)[C@H](O)[C@@H](C)/C=C(\C)[C@H](OC(N)=O)[C@@H](OC)/C=C\C=C(/C)C(=O)NC(=CC1=O)C2=O [GELDANAMYCIN]	–	0.0062	0.0245	0.0221	0.0065
COC1/C=C\C=C(/C)C(=O)NC2=CC(=O)C(NCCO[C@@H]3O[C@@H](CO)[C@@H](O)[C@H](O)[C@@H]3O)=C(C[C@@H](C)C[C@H](OC)[C@H](O)C(C)/C=C(\C)[C@@H]1OC(N)=O)C2=O (stereo partly drawn)	0.754	0.0702	0.105	0.381	–
COC1/C=C\C=C(/C)C(=O)NC2=CC(=O)C(NCCO[C@@H]3O[C@@H](CO)[C@@H](O[C@@H]4O[C@@H](CO)[C@H](O)[C@H](O)[C@@H]4O)[C@H](O)[C@@H]3O)=C(C[C@@H](C)C[C@H](OC)[C@H](O)C(C)/C=C(\C)[C@@H]1OC(N)=O)C2=O (stereo partly drawn)	> 22	> 20	> 25	> 25	–
